We go through three molecules from publication PMC4980077 (The FEBS journal, 2016).

Residue numbers refer to the chain shown, from its start. In names and notes the source's numbering stands.

For one experiment, the system named is PKA-Cα. The experiment can be described thus: 32P phosphorylation. Conditions: PKA-Cα 20 nM, pH 7.5; n = 3. Format: biochemical. The method, boiled down: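 Substrate was His-tagged human smAKAP (wild type, or S66D with PKA-Cα) at 10 μM. It was incubated with 20 nM recombinant kinase in 50 mM MOPS pH 7.5 containing 10 mM MgCl2, 200 μM ATP and [32P]ATP. Aliquots were quenched in 30% acetic acid at 0, 5, 10 and 15 min. Results are means ± SD of 3 independent experiments.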

A further experiment has as its system PKA-RIα. Briefly: Confocal colocalization with PKA-RIα in HeLa cells. It counts as cell-based. The note with it: phosphomimetic mutant + PKA-RIα-mKO2.
For a further experiment, the system named is PKA-RIβ. Briefly: Confocal colocalization with PKA-RIβ-mKO2 in HeLa cells. Format: cell-based. Conditions: for localization of PKA-RIβ on co-transfection: phosphomimetic mutant + PKA-RIβ-mKO2. The essentials:
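HeLa cells co-expressed GFP-tagged smAKAP (wild type, S66E or S66D) with mKO2-tagged PKA-RIα or RIβ. Cells were washed in ice-cold PBS, fixed in ice-cold 4% formaldehyde in PBS, washed twice and imaged by confocal microscopy through a 63× oil objective. Stimulated cells received calyculin A plus 8-CPT-cAMP and were imaged live.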

B1: smAKAP-S66D: recombinant smAKAP with Ser66 mutated to an aspartic acid (protein, UniProt Q9BSF0 2-95, looked up, variant S66D)
Small membrane A-kinase …: GCMKSKQTFPFPTIYEGEKQHESEEPFMPEERCLPRMASPVNVKEEVKEPPGTNTVILEYAHRLDQDILCDALQQWACNNIKYHDIPYIESEGP
As for B1, the “phosphorylation by PKA” value with PKA-Cα is listed as “no detectable levels of phosphorylation”.

B2: smAKAP-S66D-GFP: phosphomimetic mutant GFP fusion (protein, UniProt Q9BSF0 2-95, looked up, variant S66D)
Small membrane A-kinase …: B1 Small membrane A-kinase …
modifications: GFP fusion
Take B2: in the experiment on PKA-RIα, the “localization of PKA-RIα on co-transfection” value is on record as “predominantly resided in the cytoplasm”. Further, the “localization of PKA-RIβ on co-transfection” value in the experiment on PKA-RIβ is reported as “predominantly resided in the cytoplasm”.

B3: smAKAP-S66E-GFP: phosphomimetic mutant GFP fusion (protein, UniProt Q9BSF0 2-95, looked up, variant S66E)
Small membrane A-kinase …: B1 Small membrane A-kinase … with D65E
modifications: GFP fusion
With B3, the “localization of PKA-RIα on co-transfection” value with PKA-RIα is reported as “predominantly resided in the cytoplasm”. For the same molecule, the “localization of PKA-RIβ on co-transfection” value with PKA-RIβ is on record as “predominantly resided in the cytoplasm”. Also, the “colocalization with PKA-RIβ-mKO2” value with PKA-RIβ (transfected, confocal, unstimulated) is listed as “no colocalization occurs”.
